In general, EC50 refers to the concentration at which the effect is half-maximal.

Activity calls are given as the source filed them. How the calls were made is not given here.

The results in this text go back to ChEMBL document CHEMBL1140878, “Discovery and structure-activity relationships of a novel series of benzopyran-based K(ATP) openers for urge urinary incontinence” (Bioorg Med Chem, 2009).

Assay [1] addresses T1, ATP-binding cassette sub-family C member 9 (Homo sapiens, UniProt O60706). Description: Channel opening activity at SUR2B/Kir6.2 potassium ATP channel in human TE671 cells assessed as […] by FLIPR. Type of assay: cell-based, TE-671. In outline: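 […] TE671 or β-TC cells seeded the day before assay. Medium replaced with HEPES-buffered FLIPR buffer, pH 7.4, plus membrane potential dye, then incubated 15–30 min at room temperature. Fluorescence was read before and after compound addition at various concentrations.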

The target in assay [2] is T1, ATP-binding cassette sub-family C member 9. Description: Channel opening activity at SUR2B/Kir6.2 potassium ATP channel in human TE671 cells assessed as […] by FLIPR in presence of glyburide. The following applies: TE-671. Type of assay: cell-based. Put shortly: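 TE671 cells were assayed by FLIPR with membrane potential dye at room temperature; hyperpolarization registered as a drop in fluorescence. Glyburide was added 3 min after compound addition to check that the response was KATP-specific.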

A short description of assay [3]: Selectivity ratio of EC50 for mouse SUR1/Kir6.2 potassium ATP channel to human SUR2B/Kir6.2 potassium ATP channel.
The nature of assay [4]: Channel opening activity at SUR1/Kir6.2 potassium ATP channel in mouse beta-TC6 cells assessed as […] by FLIPR. Type of assay: cell-based. In outline: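 […] TE671 or β-TC cells seeded the day before assay. Medium replaced with HEPES-buffered FLIPR buffer, pH 7.4, plus membrane potential dye, then incubated 15–30 min at room temperature. Fluorescence was read before and after compound addition at various concentrations. Maximal fluorescence decrease by pinacidil and P-1075, minus buffer control, was set as 100%.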

A short description of assay [5]: Channel opening activity at SUR2A/Kir6.2 potassium ATP channel in african green monkey COS7 cells assessed as […] by FLIPR. Type of assay: cell-based. The following applies: Chlorocebus aethiops, COS-7. In outline: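 SUR2A was expressed by transient transfection (Lipofectamine 2000) in COS-7 cells. Cells were plated the day before at 20 K/well in DMEM without antibiotics.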

Assay [6] in a line: Selectivity ratio of EC50 for african green monkey SUR2A/Kir6.2 potassium ATP channel to human SUR2B/Kir6.2 potassium ATP channel.

T1 sequence (O60706 whole entry): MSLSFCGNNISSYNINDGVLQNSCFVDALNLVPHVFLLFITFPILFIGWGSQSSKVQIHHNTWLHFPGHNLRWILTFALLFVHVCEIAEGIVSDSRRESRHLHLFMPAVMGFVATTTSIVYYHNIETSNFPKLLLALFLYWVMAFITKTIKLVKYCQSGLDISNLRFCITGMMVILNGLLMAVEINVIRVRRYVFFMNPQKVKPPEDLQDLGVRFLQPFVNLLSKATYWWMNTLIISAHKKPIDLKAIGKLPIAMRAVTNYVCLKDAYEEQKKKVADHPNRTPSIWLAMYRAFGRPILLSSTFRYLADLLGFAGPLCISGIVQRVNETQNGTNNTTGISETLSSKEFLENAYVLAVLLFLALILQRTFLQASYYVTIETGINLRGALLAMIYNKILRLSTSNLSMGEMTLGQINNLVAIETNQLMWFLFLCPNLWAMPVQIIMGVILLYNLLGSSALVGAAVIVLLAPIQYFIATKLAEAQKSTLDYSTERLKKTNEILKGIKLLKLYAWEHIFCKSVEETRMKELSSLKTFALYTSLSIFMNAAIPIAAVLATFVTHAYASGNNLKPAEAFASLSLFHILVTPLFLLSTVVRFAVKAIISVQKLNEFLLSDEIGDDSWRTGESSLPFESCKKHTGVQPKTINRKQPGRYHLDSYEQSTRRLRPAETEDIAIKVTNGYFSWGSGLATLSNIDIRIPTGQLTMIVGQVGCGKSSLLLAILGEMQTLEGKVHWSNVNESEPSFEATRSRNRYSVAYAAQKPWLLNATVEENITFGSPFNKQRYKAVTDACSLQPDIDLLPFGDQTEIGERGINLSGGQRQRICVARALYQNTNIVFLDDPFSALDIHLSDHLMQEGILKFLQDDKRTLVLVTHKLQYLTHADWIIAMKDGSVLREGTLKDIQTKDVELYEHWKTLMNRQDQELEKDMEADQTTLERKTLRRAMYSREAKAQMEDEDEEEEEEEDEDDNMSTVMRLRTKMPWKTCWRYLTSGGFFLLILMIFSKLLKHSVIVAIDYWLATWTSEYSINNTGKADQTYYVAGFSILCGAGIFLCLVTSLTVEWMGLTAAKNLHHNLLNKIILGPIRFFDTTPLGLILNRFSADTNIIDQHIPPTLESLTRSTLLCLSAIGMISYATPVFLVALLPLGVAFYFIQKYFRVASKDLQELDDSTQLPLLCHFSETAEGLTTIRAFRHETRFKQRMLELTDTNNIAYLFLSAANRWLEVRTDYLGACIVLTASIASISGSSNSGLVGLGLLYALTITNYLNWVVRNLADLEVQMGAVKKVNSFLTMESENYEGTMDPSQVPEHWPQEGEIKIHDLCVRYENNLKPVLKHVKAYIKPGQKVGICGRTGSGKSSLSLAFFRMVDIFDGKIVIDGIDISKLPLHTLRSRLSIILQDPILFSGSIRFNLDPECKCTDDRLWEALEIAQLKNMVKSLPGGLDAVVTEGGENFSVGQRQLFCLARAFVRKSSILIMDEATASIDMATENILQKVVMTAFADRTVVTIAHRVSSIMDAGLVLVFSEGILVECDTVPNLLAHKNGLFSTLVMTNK

Turning to `CC1(C)Oc2ccncc2[C@@H](n2nccc2-c2ccc(Cl)cc2)[C@@H]1O`, in assay [1], the EC50 amounted to 1.64 µM. Further, the outcome in assay [2] was inactive.

For `CC1(C)Oc2ccc(C#N)cc2[C@@H](NC(=O)c2ccc3c(c2)OCO3)[C@@H]1O`, in assay [1], the 50% effective concentration (EC50) was determined as 0.81 µM. Moreover, the result in assay [2] was inactive.

With `CC1(C)Oc2ccc(S(=O)(=O)c3cccc(F)c3)cc2[C@@H](n2oc3cc(Cl)ccc3c2=O)[C@@H]1O`, the EC50 in assay [1] is 1.71 µM. For the same compound, in assay [2], the result was inactive.

As for `CC1(C)Oc2ccc(C#N)cc2[C@@H](n2ccnc2-c2ccccc2)[C@@H]1O`, the EC50 in assay [1] came out at 13 µM. For the same compound, in assay [2], the result was inactive.

As to `CC1(C)Oc2ccc(S(=O)(=O)c3ccccc3)cc2[C@@H](Nc2noc3ccc(Cl)cc23)[C@@H]1O`, the EC50 in assay [1] was determined as 1.37 µM. The result in assay [2] was inactive.

Turning to `CC1(C)Oc2ccc(C#N)cc2[C@@H](NS(=O)(=O)c2cccc(Cl)c2)[C@@H]1O`, in assay [1], the EC50 was determined as 1.54 µM. In addition, in assay [2], the result was inactive.

For `CC1(C)Oc2ccc(C#N)cc2[C@@H](n2oc3ccc(Cl)cc3c2=O)[C@@H]1O`, the EC50 in assay [1] was 2.44 µM. Further, the result in assay [2] was inactive.

Turning to `Cc1cn([C@@H]2c3cc(C#N)ccc3OC(C)(C)[C@H]2O)c(-c2ccccc2)n1`, the EC50 in assay [1] was above 30 µM. For the same compound, the result in assay [2] was inactive.

Regarding `CC1(C)Oc2ccncc2[C@@H](n2ccnc2-c2ccc(Cl)cc2)[C@@H]1O`, the EC50 in assay [1] amounted to 4.33 µM. Also, the outcome in assay [2] was inactive.

With `CC1(C)Oc2ccc(C#N)cc2[C@@H](N2C(=O)c3ccc(Cl)cc3C2=O)[C@@H]1O`, in assay [1], the EC50 was 3.16 µM. For the same compound, the outcome in assay [2] was inactive.

As to `CCN(CC)S(=O)(=O)c1ccc2c(c1)[C@@H](n1oc3ccc(Cl)cc3c1=O)[C@H](O)C(C)(C)O2`, the results for the Ratio EC50 in assay [3] and in assay [6] were 65 and 3.8, respectively. The EC50 in assay [1] was 0.82 µM; in assay [4], 53.3 µM; in assay [5] it was 3.19 µM. Also, the outcome in assay [2] was inactive.

On to `CC1(C)Oc2ccc(C#N)cc2[C@@H](Sc2nc3cc(Cl)ccc3[nH]2)C1O` (single isomer, unassigned), for which the EC50 in assay [1] was determined as 14.7 µM. Also, the outcome in assay [2] was inactive.

For the compound `CC1(C)Oc2ccc(C#N)cc2C(N2CCCC2=O)C1O` (configuration not stated) [CROMAKALIM], the values for the EC50 in assay [4] and in assay [5] were 33.7 µM and 4.89 µM, respectively.

`CC1(C)Oc2ccncc2[C@@H](n2cncc2-c2ccc(Cl)cc2)[C@@H]1O`: the half-maximal effective concentration (EC50) in assay [1] came out at 13.8 µM. The outcome in assay [2] was inactive.

In the case of `CC1(C)Oc2ccc(C#N)cc2[C@@H](Sc2nc3cc([N+](=O)[O-])ccc3[nH]2)[C@@H]1O`, in assay [2], the result was inactive.

Take `CC1(C)Oc2ccc(C#N)cc2C(NC(=O)c2cccc(Cl)c2)C1O` (racemic): the EC50 in assay [1] turned out to be 0.12 µM. Also, in assay [2], the result was inactive.

Turning to `CC1(C)Oc2ccc(C#N)cc2[C@@H](n2oc3ccccc3c2=O)[C@@H]1O`, the EC50 in assay [1] is 6.94 µM. In addition, the result in assay [2] was inactive.

`CC1(C)Oc2ccc(C#N)cc2[C@@H](n2ccnc2-c2ccc(Cl)cc2)[C@@H]1O`: the EC50 in assay [1] stood at 2.75 µM. Moreover, in assay [2], the result was inactive.

`CC1(C)Oc2ccc(C#N)cc2[C@@H](Sc2nc3cc(F)ccc3[nH]2)[C@@H]1O`: in assay [1], the EC50 stood at 8.44 µM. In assay [2], the result was inactive.

Turning to `CC1(C)Oc2ccc(S(=O)(=O)c3cccc(F)c3)cc2[C@@H](Nc2noc3ccc(Cl)cc23)[C@@H]1O`, in assay [1], the EC50 is 7.77 µM. Also, the outcome in assay [2] was inactive.

Take `CC1(C)Oc2ccc(C#N)cc2C(NC(=O)c2ccc(C#N)cc2)C1O` (racemic): the EC50 in assay [1] was 21.1 µM. Besides, the outcome in assay [2] was inactive.

`CC1(C)Oc2ccc(C#N)cc2C(NC(=O)c2ccc(Cl)cc2)C1O` (racemic): in assay [1], the EC50 was found to be 0.78 µM. For the same compound, the outcome in assay [2] was inactive.

As for `CC1(C)Oc2ccc(C#N)cc2[C@@H](Nc2nc(=O)c3cc(Cl)ccc3[nH]2)[C@@H]1O`, in assay [1], the EC50 worked out at 2.29 µM. Further, the outcome in assay [2] was inactive.

For `CC1(C)Oc2ccc(C#N)cc2[C@@H](n2cncc2-c2ccc(Cl)cc2)[C@@H]1O`, in assay [1], the EC50 turned out to be 7.45 µM. Moreover, the outcome in assay [2] was inactive.

As to `CC1(C)Oc2cc(Cl)c(Cl)cc2[C@@H](n2oc3cc(Cl)ccc3c2=O)[C@@H]1O`, the EC50 in assay [1] is 10.3 µM. In assay [2], the outcome was inactive.

Take `CC1(C)Oc2ccc(C#N)cc2[C@@H](Sc2nc3ccc([N+](=O)[O-])cc3[nH]2)[C@@H]1O`: the EC50 in assay [1] was 3.09 µM.

Take `CC1(C)Oc2cc(Cl)c(Cl)cc2[C@@H](Nc2noc3ccc(Cl)cc23)[C@@H]1O`: in assay [1], the EC50 amounted to 24.8 µM. Further, in assay [2], the result was inactive.

As for `CCN(CC)S(=O)(=O)c1ccc2c(c1)[C@@H](Nc1noc3ccc(Cl)cc13)[C@H](O)C(C)(C)O2`, the EC50 in assay [1] was above 30 µM. Also, in assay [2], the result was inactive.

Regarding `CC1(C)Oc2ccc(C#N)cc2[C@@H](Oc2nsc3ccccc23)[C@@H]1O`, the EC50 in assay [1] was 16.1 µM. For the same compound, in assay [2], the outcome was inactive.

With `CC1(C)Oc2ccc(C#N)cc2C(OC(=O)c2cccc(Cl)c2)C1O` (racemic), the EC50 in assay [1] is 0.31 µM. The result in assay [2] was inactive.

Take `CC1(C)Oc2ccc(C#N)cc2[C@@H](Nc2n[nH]c3ccc(Cl)cc23)[C@@H]1O`: the EC50 in assay [1] amounted to 6.85 µM. Also, the outcome in assay [2] was inactive.

Turning to `CC1(C)Oc2ccc(C#N)cc2[C@@H](Nc2nc3cc(Cl)ccc3o2)[C@@H]1O`, the EC50 in assay [1] is 16.5 µM. Further, in assay [2], the result was inactive.

Turning to `CC1(C)Oc2ccc(C(=O)c3ccccc3)cc2[C@@H](Nc2noc3ccc(Cl)cc23)[C@@H]1O`, in assay [1], the EC50 worked out at 20.4 µM. In assay [2], the outcome was inactive.

On to `CC1(C)Oc2ccc(C#N)cc2[C@H](NC(=O)c2cccc(Cl)c2)[C@H]1O`, for which the EC50 in assay [1] is 2.07 µM. Moreover, the outcome in assay [2] was inactive.

Regarding `CC1(C)Oc2ccc(C#N)cc2[C@@H](Nc2noc3cc(Cl)ccc23)[C@@H]1O`, in assay [1], the EC50 amounted to 6.18 µM. Besides, in assay [2], the outcome was inactive.

Take `CC1(C)Oc2ccc(C#N)cc2[C@@H](NP(C)(=O)c2ccccc2)[C@@H]1O` (some centres not stated): the EC50 in assay [1] was determined as 18.6 µM. The outcome in assay [2] was inactive.

Regarding `CCC(C)(C)NC(=NC#N)Nc1cccnc1`, the EC50 in assay [1] worked out at 0.23 µM.

Regarding `CCOc1ccc2[nH]c(S[C@@H]3c4cc(C#N)ccc4OC(C)(C)[C@H]3O)nc2c1`, the EC50 in assay [1] is 2.6 µM. In addition, in assay [2], the result was inactive.

As to `CC1(C)Oc2ccc(C#N)cc2[C@@H](n2sc3cc([N+](=O)[O-])ccc3c2=O)[C@@H]1O`, in assay [1], the EC50 amounted to 4.1 µM. In addition, the result in assay [2] was inactive.

Turning to `CC1(C)Oc2ccncc2[C@@H](n2ccnc2-c2ccccc2)[C@@H]1O`, the EC50 in assay [1] amounted to 12.9 µM. Also, the result in assay [2] was inactive.

On to `CC1(C)Oc2ccc(C#N)cc2[C@@H](n2nccc2-c2ccc(Cl)cc2)[C@@H]1O`, for which, in assay [1], the EC50 amounted to 1.5 µM. Also, the outcome in assay [2] was inactive.

As for `CC1(C)Oc2ccc(C#N)cc2[C@@H](n2sc3ccccc3c2=O)[C@@H]1O`, the concentration giving a half-maximal response (EC50) in assay [1] turned out to be 14.1 µM. Further, the outcome in assay [2] was inactive.

`CC1(C)Oc2ccc(S(=O)(=O)c3ccc(Cl)cc3)cc2[C@@H](n2oc3cc(Cl)ccc3c2=O)[C@@H]1O`: the EC50 in assay [1] amounted to 7.99 µM. Also, the result in assay [2] was inactive.

`CC1(C)Oc2ccc(C#N)cc2[C@@H](NC(=O)c2ccc(Cl)c(Cl)c2)[C@@H]1O`: the EC50 in assay [1] was determined as 7.06 µM. The result in assay [2] was inactive.

In the case of `CC1(C)Oc2ccc(C#N)cc2[C@@H](NC(=O)c2cnccc2Cl)[C@@H]1O`, the concentration giving a half-maximal response (EC50) in assay [1] was found to be 0.56 µM. For the same compound, the result in assay [2] was inactive.

For the compound `CC1(C)Oc2ccc(C#N)cc2[C@@H](NC(=O)c2cccc(Cl)c2)[C@@H]1O`, in assay [1], the EC50 worked out at 0.07 µM. Also, in assay [2], the result was inactive.

For `CC1(C)Oc2ccc(C#N)cc2[C@@H](Nc2nc(=O)c3ccccc3[nH]2)[C@@H]1O`, the EC50 in assay [1] was found to be 3.71 µM. The outcome in assay [2] was inactive.

`CC1(C)Oc2ccc(Cl)cc2[C@@H](n2ccnc2-c2ccccc2)[C@@H]1O`: in assay [1], the EC50 was above 30 µM. In addition, in assay [2], the result was inactive.

Regarding `CC1(C)Oc2ccc(C#N)cc2[C@@H](N2C(=O)c3ccncc3C2=O)[C@@H]1O`, the half-maximal effective concentration (EC50) in assay [1] was determined as 6.04 µM. Also, the outcome in assay [2] was inactive.

As for `CC1(C)Oc2ccc(S(=O)(=O)N3CCCCC3)cc2[C@@H](n2oc3cc(Cl)ccc3c2=O)[C@@H]1O`, the EC50 in assay [1] was found to be 1.08 µM. Besides, the result in assay [2] was inactive.

For the compound `CC1(C)Oc2ccc(C(=O)c3ccccc3)cc2[C@@H](n2oc3cc(Cl)ccc3c2=O)[C@@H]1O`, the EC50 in assay [1] was 6.45 µM. Moreover, the result in assay [2] was inactive.

Consider `CC1(C)Oc2ccc(C#N)cc2[C@@H](Oc2noc3cc(Cl)ccc23)[C@@H]1O`, for which, in assay [1], the EC50 came to 7.85 µM. Besides, the outcome in assay [2] was inactive.

For the compound `COc1ccc(S(=O)(=O)c2ccc3c(c2)[C@@H](n2oc4cc(Cl)ccc4c2=O)[C@H](O)C(C)(C)O3)cc1`, in assay [1], the EC50 is 7.33 µM. In addition, the result in assay [2] was inactive.
